Results reported in ChEMBL document CHEMBL3045646, “Synthesis and antityrosinase activities of alkyl 3,4-dihydroxybenzoates” (J Agric Food Chem, 2011).
Calls of active or inactive are those of the source. No cut-off for these calls is given here.

Columns and labels:
[1] = biological target: T1, Tyrosinase (Agaricus bisporus) (UniProt O42713); assay: Uncompetitive inhibition of Agaricus bisporus (mushroom) tyrosinase assessed as […] in Km and Vm without change in Km/Vm using L-DOPA as substrate by Line-weaver burk plot analysis
T1 sequence (whole entry): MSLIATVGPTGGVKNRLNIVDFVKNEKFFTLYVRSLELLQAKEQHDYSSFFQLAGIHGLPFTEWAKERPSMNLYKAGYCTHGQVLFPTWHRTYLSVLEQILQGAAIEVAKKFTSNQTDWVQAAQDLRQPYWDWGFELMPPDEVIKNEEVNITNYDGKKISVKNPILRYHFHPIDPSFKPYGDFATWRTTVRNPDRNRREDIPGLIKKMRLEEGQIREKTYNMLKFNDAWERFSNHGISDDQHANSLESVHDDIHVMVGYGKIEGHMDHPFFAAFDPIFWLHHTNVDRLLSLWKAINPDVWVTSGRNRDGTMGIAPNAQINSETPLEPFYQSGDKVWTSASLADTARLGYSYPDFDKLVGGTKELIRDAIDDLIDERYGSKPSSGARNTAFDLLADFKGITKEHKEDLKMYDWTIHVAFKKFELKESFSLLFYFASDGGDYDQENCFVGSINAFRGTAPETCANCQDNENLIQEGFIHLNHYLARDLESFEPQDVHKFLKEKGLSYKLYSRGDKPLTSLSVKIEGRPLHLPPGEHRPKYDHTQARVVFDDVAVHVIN
Outline: (§1)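 L-DOPA oxidation by mushroom tyrosinase at 30 °C, pH 6.8, with inhibitor at 0, 50, 100, 150 and 200 μM, read at 475 nm. Inhibition type came from Lineweaver–Burk plots (1/v vs 1/[S]). K_IS came from a secondary plot of 1/V_m (or apparent K_m/V_m) against inhibitor concentration.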

[2] = biological target: T1, Tyrosinase (Agaricus bisporus); assay: Reversible inhibition of Agaricus bisporus (mushroom) tyrosinase assessed as remaining enzyme activity using L-DOPA as substrate by spectrophotometric analysis
Outline: (§2)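 Reversibility tested with L-DOPA as substrate in pH 6.8 phosphate buffer at 30 °C, with A475 read-out. Remaining activity was plotted against enzyme concentration at several inhibitor levels, with inhibitor series of 0–200, 0–100 or 0–80 μM. Lines through the origin were taken as reversible, and parallel lines not through the origin as irreversible.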

[3] = biological target: T2, Tyrosinase (Agaricus bisporus, UniProt O42713); assay: Inhibition of Agaricus bisporus (mushroom) tyrosinase-catalyzed oxidation of L-DOPA substrate by spectrophotometric analysis
T2 sequence (O42713 whole entry): T1 sequence (whole entry)
Outline: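 Diphenolase activity of mushroom tyrosinase (6.67 μg/mL final) with 0.5 mM L-DOPA in 50 mM sodium phosphate pH 6.8, 30 °C. Inhibitors added from DMSO, 3.3% DMSO final; DMSO-only controls. Rate from slope of linear A475 progress curve. IC50 = concentration giving 50% activity loss.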

[4] = biological target: T2, Tyrosinase; assay: Inhibition of Agaricus bisporus (mushroom) tyrosinase using L-DOPA as substrate by secondary plot analysis; outline: as §1
[5] = biological target: T1, Tyrosinase (Agaricus bisporus); assay: Uncompetitive inhibition of Agaricus bisporus (mushroom) tyrosinase assessed as […] in Km and Vm without change in Km/Vm using L-DOPA as substrate at 50 uM by Line-weaver burk plot analysis; outline: as §1
[6] = tested on: Plutella xylostella; assay: Downregulation of tyrosinase inactive precursor, PxPPO gene expression in newly molted second-instar larval stage of Plutella xylostella (diamondback moth) at 2.5 to 40 mg/ml after 72 hr by real-time quantitative PCR analysis; assay type: functional, organism-based
Outline: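 Compound in acetone, diluted to 2.5, 5, 20 and 40 mg/mL and spread on feed surface in wells. Larvae reared at 27 ± 2 °C, 70% humidity, 14:10 h light:dark. Whole-body PxPPO2 transcripts measured 72 h after treatment by real-time qPCR (95 °C 10 s; 45 cycles of 95 °C 5 s / 60 °C 20 s), with melting-curve check, normalized to GAPDH.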

[7] = tested on: Plutella xylostella; assay: Insecticidal activity against second-instar larval stage of Plutella xylostella (diamondback moth) assessed as inhibition of insect development and molting at 40 mg/ml after 3 days (reference value: 0.95 cm); assay type: functional
Outline: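 Compound dissolved in acetone, diluted (2.5–40 mg/mL) and spread over feed surface. Larvae kept at 27 ± 2 °C, 70% humidity, 14:10 h light:dark photoperiod. Larval body length recorded after 3 days.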

[8] = biological target: T1, Tyrosinase (Agaricus bisporus); assay: Irreversible inhibition of Agaricus bisporus (mushroom) tyrosinase assessed as remaining enzyme activity using L-DOPA as substrate by spectrophotometric analysis; outline: as §2
[9] = biological target: T1, Tyrosinase (Agaricus bisporus); assay: Reversible inhibition of Agaricus bisporus (mushroom) tyrosinase assessed as remaining enzyme activity at <50 uM using L-DOPA as substrate by spectrophotometric analysis; outline: as §2
[10] = biological target: T1, Tyrosinase (Agaricus bisporus); assay: Irreversible inhibition of Agaricus bisporus (mushroom) tyrosinase assessed as remaining enzyme activity at >75 uM using L-DOPA as substrate by spectrophotometric analysis; outline: as §2

inhibition [1]	inhibition [2]	IC50 [3] [µM]	Ki [4] [µM]	inhibition [5]	inhibition [8]	inhibition [9]	inhibition [10]	Structure (SMILES)	inhibition [6]	Activity [7] [cm]
Active	Active	316	135	–	–	–	–	CCCCCCCOC(=O)c1ccc(O)c(O)c1 [HEPTYL 3,4-DIHYDROXYBENZOATE]	–	–
–	Active	910	389	Active	–	–	–	CCCCCCOC(=O)c1ccc(O)c(O)c1 [HEXYL 3,4-DIHYDROXYBENZOATE]	Active	0.3
–	–	81	–	–	Active	–	–	CCCCCCCCCOC(=O)c1ccc(O)c(O)c1 [NONYL 3,4-DIHYDROXYBENZOATE]	–	–
–	–	129	–	Active	–	Active	Active	CCCCCCCCOC(=O)c1ccc(O)c(O)c1 [OCTYL 3,4-DIHYDROXYBENZOATE]	–	–
